The values below come from ChEMBL document CHEMBL1122788, “Quantitative relationships between alpha-adrenergic activity and binding affinity of alpha-adrenoceptor agonists and antagonists” (J Med Chem, 1984).

Each structure is given as a SMILES string.

In the first test the target is T1, Adrenergic receptor alpha-2 (Rattus norvegicus, UniProt P22086+P19328+P22909).
T1 sequence (P22086 whole entry): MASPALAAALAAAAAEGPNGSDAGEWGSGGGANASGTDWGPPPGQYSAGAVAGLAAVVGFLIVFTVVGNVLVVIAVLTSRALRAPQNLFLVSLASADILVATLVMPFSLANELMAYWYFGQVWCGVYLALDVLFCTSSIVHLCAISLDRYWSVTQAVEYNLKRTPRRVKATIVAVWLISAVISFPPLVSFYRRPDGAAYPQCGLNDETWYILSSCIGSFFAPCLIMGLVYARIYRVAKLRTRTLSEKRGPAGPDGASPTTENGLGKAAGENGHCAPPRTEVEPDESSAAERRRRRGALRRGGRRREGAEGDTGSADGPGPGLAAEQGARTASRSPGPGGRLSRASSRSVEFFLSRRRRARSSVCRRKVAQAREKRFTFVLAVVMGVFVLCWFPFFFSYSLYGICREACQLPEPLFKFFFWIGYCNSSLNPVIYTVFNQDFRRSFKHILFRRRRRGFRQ
T1 sequence (P19328 whole entry): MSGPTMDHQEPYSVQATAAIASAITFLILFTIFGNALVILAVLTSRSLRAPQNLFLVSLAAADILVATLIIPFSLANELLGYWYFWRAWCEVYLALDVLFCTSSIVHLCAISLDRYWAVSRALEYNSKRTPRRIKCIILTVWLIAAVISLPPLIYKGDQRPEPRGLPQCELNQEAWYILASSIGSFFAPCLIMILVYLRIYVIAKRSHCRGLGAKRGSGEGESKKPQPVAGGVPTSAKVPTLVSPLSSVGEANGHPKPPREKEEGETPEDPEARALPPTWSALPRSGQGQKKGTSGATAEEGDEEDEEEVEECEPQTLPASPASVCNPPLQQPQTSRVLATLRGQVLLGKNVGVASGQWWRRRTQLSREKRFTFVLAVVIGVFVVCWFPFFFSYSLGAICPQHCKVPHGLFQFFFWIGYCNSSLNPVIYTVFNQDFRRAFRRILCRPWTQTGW
T1 sequence (P22909 whole entry): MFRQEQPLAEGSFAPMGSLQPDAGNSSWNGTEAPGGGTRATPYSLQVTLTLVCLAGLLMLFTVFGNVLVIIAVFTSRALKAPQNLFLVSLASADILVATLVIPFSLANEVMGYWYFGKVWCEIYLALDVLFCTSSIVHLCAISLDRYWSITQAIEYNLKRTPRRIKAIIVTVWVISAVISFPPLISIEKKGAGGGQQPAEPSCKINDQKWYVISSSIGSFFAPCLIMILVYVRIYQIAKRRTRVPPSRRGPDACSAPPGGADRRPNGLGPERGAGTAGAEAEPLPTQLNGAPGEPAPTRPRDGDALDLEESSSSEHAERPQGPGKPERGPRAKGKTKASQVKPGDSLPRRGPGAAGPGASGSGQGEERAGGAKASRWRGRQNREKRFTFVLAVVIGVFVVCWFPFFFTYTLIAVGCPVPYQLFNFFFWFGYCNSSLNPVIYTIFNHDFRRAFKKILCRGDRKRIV
Briefly: 50% inhibition of specific [3H]clonidine binding (0.4 nM) to Alpha-2 adrenergic receptors in rat isolated brain membranes. It counts as cell membranes, Membrane. In outline: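 Whole rat brain (minus cerebellum) from male Wistar rats (200–250 g), homogenized in ice-cold 50 mM Tris-HCl pH 7.7 and washed twice at 50000g. Bound ligand was collected by rapid filtration and counted. IC50 was derived by log-probit analysis.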
As a reminder, the IC50 is the point on the concentration scale where inhibition reaches its midpoint. Higher therefore signals lower potency. In the case of `N=C(N)N/N=C/c1c(Cl)cccc1Cl` [GUANABENZ], the half-maximal inhibitory concentration (IC50) stood at 1.7 nM.
Same read-out and setting: with `COc1ccc(OC)c(C(O)C(C)N)c1` (stereo not given) [METHOXAMINE] the figure was 3600 nM.

The target in the next test is T1, Adrenergic receptor alpha-2. In words: Binding affinity against Alpha-2 adrenergic receptor is the ability to inhibit the specific [3H]clonidine binding (0.4 nM) to rat isolated brain membranes by 50% was reported; 1.6*10e-8. Also noted: species or system Membrane. Put shortly: (§1)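 Whole rat brain (minus cerebellum) from male Wistar rats (200–250 g), homogenized in ice-cold 50 mM Tris-HCl pH 7.7 and washed twice at 50000g. […] Bound ligand was collected by rapid filtration and counted. IC50 was derived by log-probit analysis.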
The compound `c1cc2c(c(NC3=NCCN3)c1)CCCC2` [TRAMAZOLINE] gave a 50% inhibitory concentration (IC50) of 16 nM.

For another test the target is unchanged. In words: Binding affinity against Alpha-2 adrenergic receptor is the ability to inhibit the specific [3H]clonidine binding (0.4 nM) to rat isolated brain membranes by 50% was reported; 2.5*10e-8. It counts as tissue-based, Membrane.
The compound `C=CCN1CCc2nc(N)sc2CC1` [TALIPEXOLE] yielded an IC50 of 25 nM.

The next test shares this target. Briefly: Binding affinity against Alpha-2 adrenergic receptor is the ability to inhibit the specific [3H]clonidine binding (0.4 nM) to rat isolated brain membranes by 50% was reported; 9.1*10e-9. The test is classed as tissue-based, Membrane. Put shortly: as §1
In turn, `Cc1csc(Cl)c1NC1=NCCN1` [TIAMENIDINE] yielded a 50% inhibitory concentration (IC50) of 9.1 nM.

For a further test the target is unchanged. In words: Binding affinity against alpha-2 adrenergic receptor is the ability to inhibit the specific [3H]clonidine binding (0.4 nM) to rat isolated brain membranes by 50% was reported. Also noted: species or system Membrane. Put shortly:
as §1
`Oc1ccc(NC2=NCCN2)cc1O` came in with an IC50 of 14 nM. This counts as double-digit nanomolar.

For the next test, the target named is T2, Adrenergic receptor alpha-1 (Rattus norvegicus, UniProt P15823+P23944+P43140).
T2 sequence (P15823 whole entry): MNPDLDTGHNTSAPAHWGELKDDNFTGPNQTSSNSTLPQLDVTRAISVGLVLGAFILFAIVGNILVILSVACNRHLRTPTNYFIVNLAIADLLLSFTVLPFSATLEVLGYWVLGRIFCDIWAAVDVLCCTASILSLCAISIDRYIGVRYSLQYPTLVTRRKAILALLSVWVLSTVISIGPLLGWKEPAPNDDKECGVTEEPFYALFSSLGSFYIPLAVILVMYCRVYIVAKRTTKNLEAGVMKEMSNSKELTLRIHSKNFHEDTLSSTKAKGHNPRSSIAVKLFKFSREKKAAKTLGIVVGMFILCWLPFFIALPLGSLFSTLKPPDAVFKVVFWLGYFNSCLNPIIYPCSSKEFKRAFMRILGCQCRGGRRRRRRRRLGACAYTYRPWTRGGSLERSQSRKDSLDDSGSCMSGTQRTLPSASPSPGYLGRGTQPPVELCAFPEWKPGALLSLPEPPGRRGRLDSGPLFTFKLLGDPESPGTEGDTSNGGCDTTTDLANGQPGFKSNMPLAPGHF
T2 sequence (P23944 whole entry): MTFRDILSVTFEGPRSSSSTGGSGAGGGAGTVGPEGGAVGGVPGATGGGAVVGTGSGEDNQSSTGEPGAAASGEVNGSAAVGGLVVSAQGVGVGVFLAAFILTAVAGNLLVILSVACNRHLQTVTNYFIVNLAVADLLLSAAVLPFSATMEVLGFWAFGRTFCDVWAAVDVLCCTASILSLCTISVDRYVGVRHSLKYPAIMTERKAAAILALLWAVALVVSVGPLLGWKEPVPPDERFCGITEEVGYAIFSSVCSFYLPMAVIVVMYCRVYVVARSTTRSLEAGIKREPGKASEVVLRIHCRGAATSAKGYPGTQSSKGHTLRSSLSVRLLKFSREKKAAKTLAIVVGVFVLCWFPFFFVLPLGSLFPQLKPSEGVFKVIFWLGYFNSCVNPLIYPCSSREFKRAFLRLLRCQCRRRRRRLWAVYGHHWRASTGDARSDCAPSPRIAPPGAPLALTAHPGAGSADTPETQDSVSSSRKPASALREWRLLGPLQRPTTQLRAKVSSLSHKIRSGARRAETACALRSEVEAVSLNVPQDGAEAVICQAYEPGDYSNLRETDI
T2 sequence (P43140 whole entry): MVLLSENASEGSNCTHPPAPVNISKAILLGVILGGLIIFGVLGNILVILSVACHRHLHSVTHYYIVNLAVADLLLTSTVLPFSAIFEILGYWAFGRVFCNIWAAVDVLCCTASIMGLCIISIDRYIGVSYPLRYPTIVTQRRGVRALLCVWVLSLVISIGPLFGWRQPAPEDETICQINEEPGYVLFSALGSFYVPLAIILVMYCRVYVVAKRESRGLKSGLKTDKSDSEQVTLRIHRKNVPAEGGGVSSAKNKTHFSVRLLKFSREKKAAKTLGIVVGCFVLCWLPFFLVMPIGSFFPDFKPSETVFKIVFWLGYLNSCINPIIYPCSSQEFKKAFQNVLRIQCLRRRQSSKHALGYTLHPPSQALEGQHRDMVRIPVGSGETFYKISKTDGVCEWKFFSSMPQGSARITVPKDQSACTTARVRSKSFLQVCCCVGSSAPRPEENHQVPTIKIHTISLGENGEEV
In words: Binding affinity against alpha-1 adrenergic receptor is the ability to inhibit the specific [3H]-prazosin binding (0.2 nM) to rat isolated brain membranes by 50% was reported; 4.85*10e-6. The test is classed as tissue-based, Membrane. Put shortly:
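Whole rat brain (minus cerebellum) from male Wistar rats (200–250 g), homogenized in ice-cold 50 mM Tris-HCl pH 7.7 and washed twice at 50000g. […] Bound ligand was collected by filtration and counted. IC50 was derived by log-probit analysis.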
Regarding `Cc1csc(Cl)c1NC1=NCCN1` [TIAMENIDINE], the IC50 worked out at 4850 nM.

A further test has as its target T2, Adrenergic receptor alpha-1. Briefly: Binding affinity against alpha-1 adrenergic receptor is the ability to inhibit the specific [3H]-prazosin binding (0.2 nM) to rat isolated brain membranes by 50% was reported; 5*10e-4. It counts as tissue-based, Membrane. Put shortly: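 Brain membranes were prepared from male Wistar rats (200–250 g, cerebellum removed) in ice-cold 50 mmol/L Tris-HCl, pH 7.7, with two 50000g spins, and used at 1 mg/mL protein (Lowry). […] Bound label was collected by vacuum filtration and counted. IC50 came from log probit analysis.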
Compound `C=CCN1CCc2nc(N)sc2CC1` [TALIPEXOLE] yielded an IC50 of 500000 nM.

The subject of a further test is Rattus norvegicus. In words: Hypertensive activity (increase in arterial pressure to 60 mmHg)) after i.v. administration to pithed rats.
For the compound `Oc1ccc(NC2=NCCN2)cc1O`, the pC60 turned out to be 2.44 uM kg-1.
Turning to `Clc1cccc(Cl)c1NC1=NCCN1` [CLONIDINE], the pC60 was 1.78 uM kg-1.
The same measure, in the same setting: under `N=C(N)N/N=C/c1c(Cl)cccc1Cl` [GUANABENZ] stands 0.93 uM kg-1; under `COc1ccc(OC)c(C(O)C(C)N)c1` (stereo not given) [METHOXAMINE], 0.75 uM kg-1; under `c1ccc2c(CC3=NCCN3)cccc2c1` [NAPHAZOLINE], 1.83 uM kg-1.
Still for that read-out and setting: with `CNC[C@H](O)c1cccc(O)c1` [PHENYLEPHRINE] the figure was 1.55 uM kg-1.
Consider `C=CCN1CCc2nc(N)sc2CC1` [TALIPEXOLE], for which the pC60 was found to be 0.69 uM kg-1.
`Cc1csc(Cl)c1NC1=NCCN1` [TIAMENIDINE] returned a pC60 of 1.2 uM kg-1.
Same read-out and setting: under `c1cc2c(c(NC3=NCCN3)c1)CCCC2` [TRAMAZOLINE] stands 1.8 uM kg-1.

A further test relates to Rattus norvegicus. Briefly: Hypotensive activity (25% decrease in arterial pressure) after i.v. administration to anesthetized normotensive rats.
On to `Brc1c(NC2=NCCN2)ccc2nccnc12` [BRIMONIDINE], for which the pC25 came out at 1.55 uM kg-1.
Take `Clc1cccc(Cl)c1NC1=NCCN1` [CLONIDINE]: the pC25 is 2.04 uM kg-1.
The same measure, in the same setting: with `c1ccc2c(CC3=NCCN3)cccc2c1` [NAPHAZOLINE] the figure was 0.95 uM kg-1; with `C=CCN1CCc2nc(N)sc2CC1` [TALIPEXOLE], 1.43 uM kg-1.
Same read-out and setting: with `Cc1csc(Cl)c1NC1=NCCN1` [TIAMENIDINE] the figure was 0.69 uM kg-1; with `c1cc2c(c(NC3=NCCN3)c1)CCCC2` [TRAMAZOLINE], 0.55 uM kg-1.

In the next test the target is T2, Adrenergic receptor alpha-1. Briefly: Binding affinity against alpha-1 adrenergic receptor is the ability to inhibit the specific [3H]prazosin binding (0.2 nM) to rat isolated brain membranes by 50% was reported.
In turn, `Oc1ccc(NC2=NCCN2)cc1O` had an IC50 of 5100 nM.
On the same count and under the same terms, with `COc1ccc(OC)c(C(O)C(C)N)c1` (stereo not given) [METHOXAMINE] the figure was 170000 nM.
